The term MIC denotes the lowest concentration found to suppress growth. The low end stands for a more susceptible organism, the high end for a less susceptible organism.

From ChEMBL document CHEMBL1629475, “Synthesis of new chalcone derivatives containing a rhodanine-3-acetic acid moiety with potential anti-bacterial activity” (2010) come the findings set out here.

The subject of assay [1] is Staphylococcus aureus. The assay is described as follows: Antibacterial activity against Staphylococcus aureus RN 4220 at 64 ug/ml. In kind it is functional, organism-based.
Assay [2] relates to Staphylococcus aureus. Description: Antibacterial activity against Staphylococcus aureus KCTC 503 at 64 ug/ml. The assay is classed as functional, organism-based.
For assay [3], the system named is Staphylococcus aureus. The assay is described as follows: Antibacterial activity against Staphylococcus aureus KCTC 209 at 64 ug/ml. The assay is classed as functional, organism-based.
Assay [4] relates to Streptococcus mutans. The assay is described as follows: Antibacterial activity against Streptococcus mutans KCTC 3065 at 64 ug/ml. The assay is classed as functional, organism-based.
Assay [5] has as its system Streptococcus mutans. The assay is described as follows: Antibacterial activity against Streptococcus mutans KCTC 3289 at 64 ug/ml. The assay is classed as functional, organism-based.
For assay [6], the system named is Staphylococcus aureus. Description: Antibacterial activity against Staphylococcus aureus RN 4220 after 20 hrs by twofold serial dilution technique. In kind it is functional. Particulars: RN 4220, 20 h. The gist of the method: (§1)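 Inoculum was 10⁵ CFU/mL. MIC was read after 20 h at 37 °C. The MRSA and QRSA strains were multidrug-resistant clinical isolates. Oxacillin and norfloxacin served as positive controls.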

Assay [7] concerns Staphylococcus aureus. The assay is described as follows: Antibacterial activity against Staphylococcus aureus KCTC 503 after 20 hrs by twofold serial dilution technique. The assay is classed as functional. Particulars: KCTC 503, 20 h. In a few lines: as §1
Assay [8] relates to Staphylococcus aureus. The assay is described as follows: Antibacterial activity against Staphylococcus aureus KCTC 209 after 20 hrs by twofold serial dilution technique. The assay is classed as functional. Particulars: KCTC 209, 20 h. The gist of the method:
as §1

The test system of assay [9] is Streptococcus mutans. The assay is described as follows: Antibacterial activity against Streptococcus mutans KCTC 3065 after 20 hrs by twofold serial dilution technique. In kind it is functional. Particulars: KCTC 3065, 20 h. In a few lines: (§2)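 Inoculum was 10⁵ CFU/mL, and MIC was read after incubation at 37 °C for 20 h. Oxacillin and norfloxacin were the positive controls.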

Assay [10] has as its system Streptococcus mutans. The assay is described as follows: Antibacterial activity against Streptococcus mutans KCTC 3289 after 20 hrs by twofold serial dilution technique. In kind it is functional. Particulars: KCTC 3289, 20 h. In a few lines:
as §2

The subject of assay [11] is Escherichia coli. Description: Antibacterial activity against Escherichia coli 1924 after 20 hrs by twofold serial dilution technique. In kind it is functional. Particulars: Escherichia coli, 1924, 20 h. The gist of the method:
as §1

The test system of assay [12] is Escherichia coli. Description: Antibacterial activity against Escherichia coli 1356 after 20 hrs by twofold serial dilution technique. In kind it is functional. The following applies: Escherichia coli, 1356, 20 h. The gist of the method:
as §1

Assay [13] concerns Escherichia coli. Description: Antibacterial activity against Escherichia coli 1356 at 64 ug/ml. The assay is classed as functional, organism-based.
Assay [14] concerns Escherichia coli. Description: Antibacterial activity against Escherichia coli 1924 at 64 ug/ml. The assay is classed as functional, organism-based.
Assay [15] deals with Staphylococcus aureus. The assay is described as follows: Antibacterial activity against Staphylococcus aureus MRSA CCARM 3167 after 20 hrs by twofold serial dilution technique. In kind it is functional. Particulars: MRSA CCARM 3167, 20 h. In a few lines:
as §1

Assay [16] relates to Staphylococcus aureus. Description: Antibacterial activity against Staphylococcus aureus MRSA CCARM 3506 after 20 hrs by twofold serial dilution technique. In kind it is functional. The following applies: MRSA CCARM 3506, 20 h. In a few lines:
as §1

Assay [17] has as its system Staphylococcus aureus. The assay is described as follows: Antibacterial activity against Staphylococcus aureus QRSA CCARM 3505 after 20 hrs by twofold serial dilution technique. The assay is classed as functional. Particulars: QRSA CCARM 3505, 20 h. In a few lines:
as §1

Assay [18] has as its system Staphylococcus aureus. The assay is described as follows: Antibacterial activity against Staphylococcus aureus QRSA CCARM 3519 after 20 hrs by twofold serial dilution technique. Particulars: QRSA CCARM 3519, 20 h. The assay is classed as functional. In a few lines: as §1

Converted amounts (≈) assume the structure as drawn. The source made the active and inactive calls. The rule behind the calls is not given here.

As to `O=C(O)CN1C(=O)/C(=C\c2ccc(/C=C/C(=O)c3ccccc3F)cc2)SC1=S`, the outcome with Staphylococcus aureus [1], with Staphylococcus aureus [2], with Staphylococcus aureus [3], in the assay with Streptococcus mutans [4], in the assay on Streptococcus mutans [5] and in the assay with Escherichia coli [13] was inactive. In addition, the outcome in the assay on Escherichia coli [14] was inactive. In addition, the MIC against Staphylococcus aureus [6], against Staphylococcus aureus [7], in the assay on Staphylococcus aureus [8], with Streptococcus mutans [9], in the assay on Streptococcus mutans [10] and against Escherichia coli [11] was more than 64 µg/mL throughout. For the same compound, the MIC against Escherichia coli [12] is more than 64 µg/mL.
Take `O=C(O)CN1C(=O)/C(=C\c2ccc(/C=C/C(=O)c3ccccc3Cl)cc2)SC1=S`: the outcome in the assay with Staphylococcus aureus [1], in the assay with Staphylococcus aureus [2], with Staphylococcus aureus [3], with Streptococcus mutans [4], with Streptococcus mutans [5] and with Escherichia coli [13] was inactive. The result in the assay with Escherichia coli [14] was inactive. The MIC against Staphylococcus aureus [6], against Staphylococcus aureus [7], with Staphylococcus aureus [8], in the assay on Streptococcus mutans [9], against Streptococcus mutans [10] and in the assay on Escherichia coli [11] was more than 64 µg/mL throughout. Moreover, the MIC in the assay with Escherichia coli [12] was more than 64 µg/mL.
As to `O=C(O)CN1C(=O)CSC1=S` [RHODANINE-3-ACETIC ACID], the outcome in the assay on Staphylococcus aureus [1], in the assay on Staphylococcus aureus [2], in the assay on Staphylococcus aureus [3], in the assay with Streptococcus mutans [4], in the assay on Streptococcus mutans [5] and with Escherichia coli [13] was inactive. Also, in the assay with Escherichia coli [14], the result was inactive. Also, the MIC against Staphylococcus aureus [6], against Staphylococcus aureus [7], in the assay with Staphylococcus aureus [8], with Streptococcus mutans [9], in the assay on Streptococcus mutans [10] and with Escherichia coli [11] was more than 64 µg/mL throughout. The same compound had an MIC in the assay on Escherichia coli [12] of more than 64 µg/mL.
In the case of `O=C(O)CN1C(=O)/C(=C\c2ccc(/C=C/C(=O)c3ccccc3Br)cc2)SC1=S`, the outcome with Staphylococcus aureus [1], in the assay with Staphylococcus aureus [2], in the assay with Staphylococcus aureus [3], in the assay with Streptococcus mutans [4], in the assay with Streptococcus mutans [5] and in the assay with Escherichia coli [13] was inactive. Also, the outcome in the assay with Escherichia coli [14] was inactive. Further, the MIC against Staphylococcus aureus [6], against Staphylococcus aureus [7], in the assay with Staphylococcus aureus [8], against Streptococcus mutans [9], in the assay with Streptococcus mutans [10] and in the assay with Escherichia coli [11] was more than 64 µg/mL throughout. The compound further registered an MIC against Escherichia coli [12] of more than 64 µg/mL.
Regarding `O=C(O)CN1C(=O)/C(=C\c2ccc(/C=C/C(=O)c3cccc(Br)c3)cc2)SC1=S`, the MIC in the assay with Staphylococcus aureus [6] is 8 µg/mL (≈ 16.4 µM); against Staphylococcus aureus [7], 8 µg/mL (≈ 16.4 µM); against Staphylococcus aureus [8], 8 µg/mL (≈ 16.4 µM); with Streptococcus mutans [9], 8 µg/mL (≈ 16.4 µM); in the assay with Streptococcus mutans [10], 8 µg/mL (≈ 16.4 µM); in the assay with Escherichia coli [11] it was more than 64 µg/mL. The MIC in the assay on Escherichia coli [12] is more than 64 µg/mL; against Staphylococcus aureus [15], 8 µg/mL (≈ 16.4 µM); against Staphylococcus aureus [16], 8 µg/mL (≈ 16.4 µM); in the assay with Staphylococcus aureus [17] it was 8 µg/mL (≈ 16.4 µM); in the assay on Staphylococcus aureus [18], 8 µg/mL (≈ 16.4 µM). Further, the result with Escherichia coli [13] and in the assay on Escherichia coli [14] was inactive.
As to `O=C(O)CN1C(=O)/C(=C\c2ccc(/C=C/C(=O)c3ccc(Br)cc3)cc2)SC1=S`, the MIC against Staphylococcus aureus [6] was 4 µg/mL (≈ 8.19 µM); against Staphylococcus aureus [7], 4 µg/mL (≈ 8.19 µM); in the assay with Staphylococcus aureus [8], 4 µg/mL (≈ 8.19 µM); in the assay with Streptococcus mutans [9], 4 µg/mL (≈ 8.19 µM); against Streptococcus mutans [10] it was 4 µg/mL (≈ 8.19 µM); in the assay with Escherichia coli [11] it was more than 64 µg/mL. Besides, the MIC with Escherichia coli [12] is more than 64 µg/mL; in the assay with Staphylococcus aureus [15], 4 µg/mL (≈ 8.19 µM); with Staphylococcus aureus [16], 4 µg/mL (≈ 8.19 µM); in the assay with Staphylococcus aureus [17] it was 4 µg/mL (≈ 8.19 µM); against Staphylococcus aureus [18], 4 µg/mL (≈ 8.19 µM). In addition, the result in the assay with Escherichia coli [13] and with Escherichia coli [14] was inactive.
